The source made the active and inactive calls. The rule behind the calls is not given here.
Legend:
[1] = system: Respiratory syncytial virus; experiment: Antiviral activity against RSV infected in human cervix carcinoma cells assessed as inhibition of virus-induced cytopathic effect at 0.32 to 100 uM; assay type: functional, organism-based
Outline: (§1)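 Confluent cell cultures were infected with 100 CCID50 of virus in the presence of test compound at 100, 40, 8, 1.6 and 0.32 μM. Cytopathic effect was scored once it was complete in untreated infected controls.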

[2] = system: Coxsackievirus B4; experiment: Antiviral activity against Coxsackievirus B4 infected in human cervix carcinoma cells assessed as inhibition of virus-induced cytopathic effect at 0.32 to 100 uM; assay type: functional, organism-based; outline: as §1
[3] = system: L1210; experiment: Cytostatic activity against mouse L1210 cells after 2 days by coulter counter analysis; assay type: functional, cell-based; details: L1210, 48 h
Outline: (§2)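 300,000–500,000 cells/ml mixed 1:1 with compound dilutions and incubated at 37 °C for 2 days (L1210) or 3 days (CEM, HeLa). Cell number counted with a Coulter counter; HeLa trypsinized before counting.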

[4] = system: CCRF-CEM; experiment: Cytostatic activity against human CEM cells after 3 days by coulter counter analysis; assay type: functional, cell-based; details: 72 h; outline: as §2
[5] = system: HeLa; experiment: Cytostatic activity against human HeLa cells after 3 days by coulter counter analysis; assay type: functional, cell-based; details: 72 h; outline: as §2
[6] = system: HCT-116; experiment: Cytostatic activity against human HCT116 cells after 72 hrs by MTT assay; assay type: functional, cell-based; details: HCT-116, 72 h
Outline: (§3)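 Monolayers in DMEM with 10% FBS, 2 mM L-glutamine and penicillin/streptomycin, 37 °C, 5% CO2. Seeded at 1–3 × 10^4 cells/ml, then compound added in tenfold dilutions (10⁻⁸–10⁻⁴ M) for 72 h. MTT read at 570 nm; percent growth taken against time-zero and untreated controls. IC50 by linear regression; quadruplicate, at least two experiments.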

[7] = system: MCF7; experiment: Cytostatic activity against human MCF7 cells after 72 hrs by MTT assay; assay type: functional, cell-based; details: MCF7, 72 h; outline: as §3
[8] = system: NCI-H460; experiment: Cytostatic activity against human NCI-H460 cells after 72 hrs by MTT assay; assay type: functional, cell-based; details: NCI-H460, 72 h; outline: as §3
[9] = system: Human alphaherpesvirus 1; experiment: Antiviral activity against HSV1 KOS infected in human lung fibroblast assessed as inhibition of virus-induced cytopathic effect at 0.32 to 100 uM; assay type: functional, organism-based; outline: as §1
[10] = system: Human alphaherpesvirus 2; experiment: Antiviral activity against HSV2 G infected in human lung fibroblast assessed as inhibition of virus-induced cytopathic effect at 0.32 to 100 uM; assay type: functional, organism-based; details: strain G; outline: as §1
[11] = system: Vaccinia virus; experiment: Antiviral activity against Vaccinia virus infected in human lung fibroblast assessed as inhibition of virus-induced cytopathic effect at 0.32 to 100 uM; assay type: functional, organism-based; details: Orthopoxvirus vaccinia
[12] = system: Vesicular stomatitis virus; experiment: Antiviral activity against VSV infected in human lung fibroblast assessed as inhibition of virus-induced cytopathic effect at 0.32 to 100 uM; assay type: functional, organism-based
[13] = system: Human respirovirus 3; experiment: Antiviral activity against Parainfluenza virus 3 infected in african green monkey Vero cells assessed as inhibition of virus-induced cytopathic effect at 0.32 to 100 uM; assay type: functional, organism-based; outline: as §1
[14] = system: Mammalian orthoreovirus 1; experiment: Antiviral activity against Reovirus-1 infected in african green monkey Vero cells assessed as inhibition of virus-induced cytopathic effect at 0.32 to 100 uM; assay type: functional, organism-based; outline: as §1
[15] = system: Sindbis virus; experiment: Antiviral activity against Sindbis virus infected in african green monkey Vero cells assessed as inhibition of virus-induced cytopathic effect at 0.32 to 100 uM; assay type: functional, organism-based; outline: as §1
[16] = system: Coxsackievirus B4; experiment: Antiviral activity against Coxsackievirus B4 infected in african green monkey Vero cells assessed as inhibition of virus-induced cytopathic effect at 0.32 to 100 uM; assay type: functional, organism-based; outline: as §1
[17] = system: Punta Toro virus; experiment: Antiviral activity against Punta Toro virus infected in african green monkey Vero cells assessed as inhibition of virus-induced cytopathic effect at 0.32 to 100 uM; assay type: functional, organism-based; outline: as §1
[18] = system: Vesicular stomatitis virus; experiment: Antiviral activity against Vesicular stomatitis virus infected in human cervix carcinoma cells assessed as inhibition of virus-induced cytopathic effect at 0.32 to 100 uM; assay type: functional, organism-based
Outline: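 Confluent human cervix carcinoma (HeLa) cultures received 100 CCID50 of VSV together with the compound at 100, 40, 8, 1.6 or 0.32 μM. Cytopathicity was read at the point of full CPE in infected, untreated control wells.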

[19] = system: Felid alphaherpesvirus 1; experiment: Antiviral activity against Feline herpesvirus infected in feline CRFK cells assessed as inhibition of virus-induced cytopathic effect at 0.32 to 100 uM; assay type: functional, organism-based; outline: as §1
[20] = system: Feline coronavirus; experiment: Antiviral activity against Feline coronavirus infected in feline CRFK cells assessed as inhibition of virus-induced cytopathic effect at 0.32 to 100 uM; assay type: functional, organism-based; outline: as §1
[21] = system: Influenza A virus; experiment: Antiviral activity against Influenza A virus H1N1 infected in MDCK cells assessed as inhibition of virus-induced cytopathic effect at 0.32 to 100 uM; assay type: functional, organism-based
Outline: (§4)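 Confluent MDCK monolayers were infected in the presence of the compound at 100, 40, 8, 1.6 and 0.32 μM. Viral cytopathicity was scored once it was complete in untreated infected control cultures.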

[22] = system: Influenza A virus; experiment: Antiviral activity against Influenza A virus H3N2 infected in MDCK cells assessed as inhibition of virus-induced cytopathic effect at 0.32 to 100 uM; assay type: functional, organism-based; outline: as §4
[23] = system: Influenza B virus; experiment: Antiviral activity against Influenza B virus infected in MDCK cells assessed as inhibition of virus-induced cytopathic effect at 0.32 to 100 uM; assay type: functional, organism-based; outline: as §4
[24] = system: Human immunodeficiency virus 1; experiment: Antiviral activity against HIV1 3B infected in human CEM cells assessed as inhibition of virus-induced CEM giant cell formation at 0.32 to 100 uM after 4 days; assay type: functional, organism-based; details: CCRF-CEM
Outline: (§5)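 CEM cells (~3 × 10^5 cells/cm³) exposed to 100 CCID50/ml of virus and seeded into wells holding compound dilutions. Incubated 4 days at 37 °C, then giant cell formation examined microscopically.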

[25] = system: Human immunodeficiency virus 2; experiment: Antiviral activity against HIV2 ROD infected in human CEM cells assessed as inhibition of virus-induced CEM giant cell formation at 0.32 to 100 uM after 4 days; assay type: functional, organism-based; details: ISOLATE ROD, CCRF-CEM; outline: as §5
[26] = system: Radical scavenging activity; experiment: Antioxidant activity assessed as DPPH free radical scavenging activity at 100 uM after 20 mins by spectrophotometric analysis; assay type: functional
Outline: (§6)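 0.05 mM DPPH in absolute ethanol mixed with an equal volume of compound in DMSO (final 100 μM). Shaken and left 20 or 60 min, then absorbance read at 517 nm and percent activity calculated. Three replicates, averaged.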

[27] = system: Radical scavenging activity; experiment: Antioxidant activity assessed as DPPH free radical scavenging activity at 100 uM after 60 mins by spectrophotometric analysis; assay type: functional; outline: as §6
[28] = Antioxidant activity assessed as inhibition of AAPH-induced linoleic acid lipid peroxidation by measuring conjugated diene hydroperoxide level; assay type: functional; design: concentration or dose not given beside the values
Outline: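 Linoleic acid sodium salt (10 μL of 16 mM) in 0.05 M phosphate buffer pH 7.4 at 37 °C. Oxidation started under air with 50 μL of 40 mM AAPH. Conjugated diene hydroperoxide formation followed as absorbance rise at 234 nm; control contains the same DMSO level. At least triplicate.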

[29] = system: Glycine max; experiment: Inhibition of soybean LOX assessed as conversion of sodium linoleate to 13- hydroperoxylinoleic acid at 100 uM
[30] = dose or concentration not given here

CC(C)Cc1ccc(C(C)C(=O)NN)cc1 (centres undefined)
inhibition [1]: inactive
inhibition [2]: inactive
IC50 [3]: 170 µM
IC50 [4]: 147 µM
IC50 [5]: 129 µM
IC50 [6]: > 100 µM
IC50 [7]: > 100 µM
IC50 [8]: > 100 µM
inhibition [9]: inactive
inhibition [10]: inactive
inhibition [11]: inactive
inhibition [12]: inactive
inhibition [13]: inactive
inhibition [14]: inactive
inhibition [15]: inactive
inhibition [16]: inactive
inhibition [17]: inactive
inhibition [18]: inactive
inhibition [19]: inactive
inhibition [20]: inactive
inhibition [21]: inactive
inhibition [22]: inactive
inhibition [23]: inactive
inhibition [24]: inactive
inhibition [25]: inactive
Activity [26]: inactive
Activity [27]: 1%
inhibition [28, 30]: 6%
inhibition [29]: 8%

CC(C(=O)NNC(=O)NNC(=O)NO)c1cccc(Oc2ccccc2)c1 (centres undefined)
inhibition [1]: inactive
inhibition [2]: inactive
IC50 [3]: > 250 µM
IC50 [4]: > 250 µM
IC50 [5]: ≥ 250 µM
IC50 [6]: > 100 µM
IC50 [7]: > 100 µM
IC50 [8]: > 100 µM
inhibition [9]: inactive
inhibition [10]: inactive
inhibition [11]: inactive
inhibition [12]: inactive
inhibition [13]: inactive
inhibition [14]: inactive
inhibition [15]: inactive
inhibition [16]: inactive
inhibition [17]: inactive
inhibition [18]: inactive
inhibition [19]: inactive
inhibition [20]: inactive
inhibition [21]: inactive
inhibition [22]: inactive
inhibition [23]: inactive
inhibition [24]: inactive
inhibition [25]: inactive
Activity [26]: 23%
Activity [27]: 48%
inhibition [28, 30]: 13%
inhibition [29]: inactive

CC(C(=O)NNC(=O)NOCc1ccccc1)c1cccc(Cc2ccccc2)c1 (centres undefined)
inhibition [1]: inactive
inhibition [2]: inactive
IC50 [3]: 79 µM
IC50 [4]: 101 µM
IC50 [5]: 78 µM
IC50 [6]: 56 µM
IC50 [7]: 41 µM
IC50 [8]: 82 µM
inhibition [9]: inactive
inhibition [10]: inactive
inhibition [11]: inactive
inhibition [12]: inactive
inhibition [13]: inactive
inhibition [14]: inactive
inhibition [15]: inactive
inhibition [16]: inactive
inhibition [17]: inactive
inhibition [18]: inactive
inhibition [19]: inactive
inhibition [20]: inactive
inhibition [21]: inactive
inhibition [22]: inactive
inhibition [23]: inactive
inhibition [24]: inactive
inhibition [25]: inactive
Activity [26]: 3%
Activity [27]: 6%
inhibition [28]: inactive
inhibition [29]: inactive

CC(C)Cc1ccc(C(C)C(=O)NNC(=O)NC2CCCCC2)cc1 (centres undefined)
inhibition [1]: inactive
inhibition [2]: inactive
IC50 [3]: 30 µM
IC50 [4]: 53 µM
IC50 [5]: 69 µM
IC50 [6]: 28 µM
IC50 [7]: 19 µM
IC50 [8]: 35 µM
inhibition [9]: inactive
inhibition [10]: inactive
inhibition [11]: inactive
inhibition [12]: inactive
inhibition [13]: inactive
inhibition [14]: inactive
inhibition [15]: inactive
inhibition [16]: inactive
inhibition [17]: inactive
inhibition [18]: inactive
inhibition [19]: inactive
inhibition [20]: inactive
inhibition [21]: inactive
inhibition [22]: inactive
inhibition [23]: inactive
inhibition [24]: inactive
inhibition [25]: inactive
Activity [26]: inactive
Activity [27]: inactive
inhibition [28, 30]: 33%
inhibition [29]: inactive

CC(C)Cc1ccc(C(C)C(=O)NNC(=O)NCc2ccccc2)cc1 (centres undefined)
inhibition [1]: inactive
inhibition [2]: inactive
IC50 [3]: 110 µM
IC50 [4]: 74 µM
IC50 [5]: 173 µM
IC50 [6]: 34 µM
IC50 [7]: 29 µM
IC50 [8]: 59 µM
inhibition [9]: inactive
inhibition [10]: inactive
inhibition [11]: inactive
inhibition [12]: inactive
inhibition [13]: inactive
inhibition [14]: inactive
inhibition [15]: inactive
inhibition [16]: inactive
inhibition [17]: inactive
inhibition [18]: inactive
inhibition [19]: inactive
inhibition [20]: inactive
inhibition [21]: inactive
inhibition [22]: inactive
inhibition [23]: inactive
inhibition [24]: inactive
inhibition [25]: inactive
Activity [26]: inactive
Activity [27]: inactive
inhibition [28, 30]: 12%
inhibition [29]: inactive

CC(C)Cc1ccc(C(C)C(=O)NNC(=O)NO)cc1 (centres undefined)
inhibition [1]: inactive
inhibition [2]: inactive
IC50 [3]: 108 µM
IC50 [4]: 205 µM
IC50 [5]: 160 µM
IC50 [6]: > 100 µM
IC50 [7]: > 100 µM
IC50 [8]: > 100 µM
inhibition [9]: inactive
inhibition [10]: inactive
inhibition [11]: inactive
inhibition [12]: inactive
inhibition [13]: inactive
inhibition [14]: inactive
inhibition [15]: inactive
inhibition [16]: inactive
inhibition [17]: inactive
inhibition [18]: inactive
inhibition [19]: inactive
inhibition [20]: inactive
inhibition [21]: inactive
inhibition [22]: inactive
inhibition [23]: inactive
inhibition [24]: inactive
inhibition [25]: inactive
Activity [26]: 29%
Activity [27]: 54%
inhibition [28, 30]: 20%
inhibition [29]: 7%
